Here are results for 2 compounds from ChEMBL document CHEMBL2062476, “One pot efficient diversity oriented synthesis of polyfunctional styryl thiazolopyrimidines and their bio-evaluation as antimalarial and anti-HIV agents” (Eur J Med Chem, 2012).

By CC50 is commonly meant the concentration at which the toxic effect on the cells reaches its halfway point. A word on the inhibition: it is the share of the control response that was lost under treatment. As a reminder, the IC50 is the concentration that inhibits the measured activity by half.

In brackets after ≈: the same amount, converted by molar mass.

Data set [1] can be described thus: Cytotoxicity against african green monkey Vero C1008 cells incubated for 72 hrs by resazurin dye based fluorometric assay. The data set is classed as cell-based. Conditions: chlorocebus sabaeus. Put shortly: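 Vero (C1008) cells grown in MEM with 15% FBS, 37 °C, 5% CO2; trypsinized, seeded at 1 × 10^5 cells/mL and left to adhere overnight. Serial compound dilutions added for 72 h. Resazurin added, fluorescence read after 4 h; CC50 derived from viability.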

A short description of data set [2]: Selectivity index, ratio of CC50 for african green monkey Vero C1008 cells to IC50 for chloroquine resistant Plasmodium falciparum K1. The data set is classed as functional. The method, boiled down: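 Vero C1008 cells grown in MEM with 15% FBS. Seeded at 1 × 10^5 cells/mL, left to adhere overnight, then exposed to serial compound dilutions for 72 h. Viability read by resazurin fluorescence after 4 h and CC50 derived. SI = CC50 / IC50 against K1, with IC50 from the 72 h SYBR green parasite assay.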

Data set [3] concerns Human immunodeficiency virus. Description: Inhibition of HIV reverse transcriptase activity at 100 ug/ml incubated at 37 degC for 1 hr by ELISA RT assay. The method, boiled down: (§1)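 Colorimetric ELISA kit: template/primer with dNTPs (digoxigenin- and biotin-labelled dUTP) plus HIV-1 RT in lysis buffer, 60 µl total, 37 °C for 1 h; no-RT lysis buffer as negative control. Product captured on streptavidin plate 1 h at 37 °C, anti-DIG-POD (200 mU/mL) 1 h, ABTS substrate; OD 405 nm (reference 490 nm).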

The test system of data set [4] is Plasmodium falciparum. The experiment in a line: Antimalarial activity against chloroquine sensitive Plasmodium falciparum 3D7 infected in RBCs incubated for 72 hrs by SYBRgreen dye based fluorometric assay. The data set is classed as functional, organism-based. To be noted: 3D7, 72 h. Put shortly:
(§2)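 Parasites kept in RPMI-1640 (HEPES) with 0.5% AlbuMaxII, 0.2% glucose, 0.2% NaHCO3, 15 µM hypoxanthine, 37 °C, 5% CO2. Compounds in DMSO (10mg/mL stock), two-fold serial dilutions. Infected erythrocytes added at 4% haematocrit, 1% parasitaemia, incubated 72 h. Lysis buffer with SYBR green added for 4 h in the dark at room temp. Fluorescence read at ex 485/em 535 nm. IC50 taken from parasite DNA content relative to controls.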

Data set [5] in a line: Selectivity index, ratio of CC50 for african green monkey Vero C1008 cells to IC50 for chloroquine sensitive Plasmodium falciparum 3D7. The data set is classed as functional. The method, boiled down: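 SI = CC50 in Vero cells (resazurin, 72 h) divided by IC50 against P. falciparum 3D7. The IC50 came from a SYBR green assay: cultures in RPMI-1640 with 0.5% AlbuMaxII and 15 µM hypoxanthine, 4% haematocrit, 1% parasitaemia, two-fold dilutions, 72 h at 37 °C. Lysis with SYBR green for 4 h, read at ex 485/em 535 nm.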

The test system of data set [6] is Human immunodeficiency virus. The experiment in a line: Inhibition of HIV reverse transcriptase activity at 10 ug/ml incubated at 37 degC for 1 hr by ELISA RT assay. Put shortly: as §1
In data set [7] the test system is Plasmodium falciparum. Description: Antimalarial activity against chloroquine resistant Plasmodium falciparum K1 infected in RBCs incubated for 72 hrs by SYBRgreen dye based fluorometric assay. The data set is classed as functional, organism-based. Conditions: K1, 72 h. The method, boiled down:
as §2

Compound `COc1ccc(/C=C/C(=O)C2=C(/C=C/c3ccc(OC)cc3)N=C3SC=C(C)N3C2c2cc(OC)c(OC)c(OC)c2)cc1` (centres undefined) yielded a CC50 at 72 h in data set [1] of 348 µg/mL (≈ 570 µM). Besides, the “Ratio CC50/IC50” value is reported as 489.94 in data set [2] and 221.57 in data set [5]. Moreover, the inhibition in data set [3] stood at 51.3%; in data set [6], 30.1%. In addition, the IC50 with Plasmodium falciparum [4] was determined as 1.57 µg/mL (≈ 2.57 µM); in the data set on Plasmodium falciparum [7] it was 0.71 µg/mL (≈ 1.16 µM).

Turning to `COc1ccc(C2C(C(=O)/C=C/c3ccccc3)=C(/C=C/c3ccccc3)N=C3SC=C(C)N32)cc1` (centres undefined), the CC50 at 72 h in data set [1] is 211 µg/mL (≈ 430 µM). Further, the results for the “Ratio CC50/IC50” value in data set [2] and in data set [5] were 248.11 and 99.95, respectively. Moreover, the inhibition stood at 48.6% in data set [3] and 39.4% in data set [6]. The IC50 in the data set with Plasmodium falciparum [4] came to 2.11 µg/mL (≈ 4.3 µM); in the data set with Plasmodium falciparum [7], 0.85 µg/mL (≈ 1.73 µM).
